From ChEMBL document CHEMBL1144212, “Design and synthesis of 3-pyrazolyl-thiophene, thieno[2,3-d]pyrimidines as new bioactive and pharmacological activities” (Bioorg Med Chem Lett, 2008) come the findings set out here.

For series [1], the system named is Rattus norvegicus. In words: Antiinflammatory activity against carrageenan-induced albino rat hind paw edema model assessed as edema rate at 15 mg/kg, po administered 1 hr before carrageenan challenge measured after 3 hrs. The series is classed as functional. Put shortly: (§1)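 Albino rats of both sexes were fasted 18 h, five per group. Dosing was 15 mg/kg orally as an aqueous suspension (tween-80/water vehicle), 1 h before subplantar 0.1 mL 1% w/v carrageenin in the left hind paw. Paw volume was measured by mercury plethysmometer before injection, then hourly for 4 h. Edema rate = (Vt − Vo)/Vo.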
A general note: The carrageenan paw model is a standard test of acute inflammation.

For series [2], the system named is Rattus norvegicus. In words: Gastrointestinal toxicity in carrageenan-induced albino rat hind paw edema model assessed as induction of ulcerogenicity at 15 mg/kg, po. The series is classed as organism-based. Also noted: dose 15 mg/kg, route oral. The settings on record: in vivo.
The test system of series [3] is Rattus norvegicus. In words: Antiinflammatory activity against carrageenan-induced albino rat hind paw edema model at 15 mg/kg, po administered 1 hr before carrageenan challenge measured after 2 hrs relative to indomethacin. The series is classed as functional.
Series [4] deals with Mus musculus. Put plainly: Analgesic activity in Swiss albino mouse at 20 mg/kg, po assessed as reaction time after 30 mins by hot plate method. The series is classed as functional. Put shortly: (§2)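 Swiss albino mice of both sexes (25–30 g), kept at 22 °C on a 12 h light/dark cycle, in groups of five. Given 20 mg/kg orally as an aqueous suspension; aspirin reference at 20 mg/kg orally. Hot plate at 53 °C. Reaction time (placement to hind-paw licking or jumping) was taken before dosing and at 15, 30, 60 and 90 min; 60 s cut-off.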
Background: Thermal pain tests record how soon the animal reacts.

In series [5] the test system is Rattus norvegicus. Put plainly: Antiinflammatory activity against carrageenan-induced albino rat hind paw edema model assessed as edema rate at 15 mg/kg, po administered 1 hr before carrageenan challenge measured after 4 hrs. The series is classed as functional. Put shortly: as §1
Series [6] has as its system Rattus norvegicus. Put plainly: Antiinflammatory activity against carrageenan-induced albino rat hind paw edema model assessed as edema rate at 15 mg/kg, po administered 1 hr before carrageenan challenge measured after 2 hrs. The series is classed as functional. Put shortly:
as §1

Series [7] has as its system Rattus norvegicus. Put plainly: Antiinflammatory activity against carrageenan-induced albino rat hind paw edema model at 15 mg/kg, po administered 1 hr before carrageenan challenge measured after 1 hr relative to indomethacin. The series is classed as functional.
For series [8], the system named is Mus musculus. Put plainly: Analgesic activity in Swiss albino mouse at 20 mg/kg, po assessed as reaction time after 60 mins by hot plate method. The series is classed as functional. Put shortly:
as §2

The subject of series [9] is Mus musculus. Put plainly: Analgesic activity in Swiss albino mouse at 20 mg/kg, po assessed as reaction time after 90 mins by hot plate method. The series is classed as functional. The method, boiled down: as §2
Series [10] deals with Rattus norvegicus. Put plainly: Antiinflammatory activity against carrageenan-induced albino rat hind paw edema model at 15 mg/kg, po administered 1 hr before carrageenan challenge measured after 4 hrs relative to indomethacin. The series is classed as functional.
Series [11] deals with Rattus norvegicus. Put plainly: Antiinflammatory activity against carrageenan-induced albino rat hind paw edema model assessed as edema rate at 15 mg/kg, po administered 1 hr before carrageenan challenge measured after 1 hr. The series is classed as functional. The method, boiled down: as §1
Series [12] concerns Rattus norvegicus. In words: Antiinflammatory activity against carrageenan-induced albino rat hind paw edema model at 15 mg/kg, po administered 1 hr before carrageenan challenge measured after 3 hrs relative to indomethacin. The series is classed as functional.
The subject of another series is Bacillus cereus. In words: Antibacterial activity against Bacillus cereus BTCC19 after 48 hrs by disc diffusion method. The series is classed as functional. The method, boiled down: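 Disc diffusion on nutrient agar. Compounds were dissolved in DMF at 1 mg/mL, applied per disc. Inhibition zones (mm) were read after 48 h at 28 °C. DMF alone was the negative control; ampicillin was the reference.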

A further series has as its system Fusarium equiseti. In words: Antifungal activity against Fusarium equiseti (Corda) Sacc after 48 hrs by poisoned-food technique. The series is classed as functional. Also noted: concentration or dose not given beside the values.
Another series has as its system Shigella dysenteriae. Put plainly: Antibacterial activity against Shigella dysenteriae AE 14396 after 48 hrs by disc diffusion method. The series is classed as functional. To be noted: read-out: MIC. In general terms: Agar diffusion results depend on both activity and mobility in agar.
The next series deals with Salmonella typhi. Put plainly: Antibacterial activity against Salmonella typhi AE 14612 after 48 hrs by disc diffusion method. The series is classed as functional, Salmonella enterica subsp. enterica serovar Typhi. To be noted: Salmonella enterica, read-out: MIC.

Consider `CCOC(=O)c1sc(N)c(C(=O)n2nc(C)cc2C)c1C`, for which the Activity in the series with Rattus norvegicus [1] was 8.46%; with Rattus norvegicus [2] it was “Non-toxic”; in the series on Rattus norvegicus [3] it was 19.8%; in the series with Mus musculus [4], 7.72 s; with Rattus norvegicus [5], -0.25%; with Rattus norvegicus [6] it was 7.88%. Besides, the Activity is reported as -7.27% with Rattus norvegicus [7]; 7.62 s in the series with Mus musculus [8]; 9.78 s in the series with Mus musculus [9]; 0.61% in the series on Rattus norvegicus [10]; 2.58% in the series on Rattus norvegicus [11]; 25.38% in the series with Rattus norvegicus [12].
By inhibition is commonly meant the change of the read-out against control, counted positive when it falls. With `CCOC(=O)c1sc(N)c(C(=O)NN)c1C`, the Activity with Rattus norvegicus [1] was -9.8%; in the series on Rattus norvegicus [2], “Non-toxic”; with Rattus norvegicus [3], 22.22%; in the series on Mus musculus [4], 6.12 s; with Rattus norvegicus [5] it was -13.32%; with Rattus norvegicus [6], -8.84%. The Activity is reported as 37.85% with Rattus norvegicus [7]; 6.2 s in the series on Mus musculus [8]; 7.86 s in the series on Mus musculus [9]; 32.39% in the series with Rattus norvegicus [10]; -13.43% in the series on Rattus norvegicus [11]; 29.4% in the series with Rattus norvegicus [12]. Also, the values for the zone of inhibition in the series on Bacillus cereus and with Shigella dysenteriae were 10 mm and 6 µg/mL, respectively. The inhibition in the series with Fusarium equiseti came to 29.3%.
For the molecule `CCOC(=O)c1sc(N)c(C(=O)NNC(N)=S)c1C`, the zone of inhibition stood at 28 µg/mL in the series with Salmonella typhi, 20 mm in the series on Bacillus cereus and 13 µg/mL in the series with Shigella dysenteriae. The Activity was -29.4% in the series with Rattus norvegicus [1]; 93.52% with Rattus norvegicus [3]; 5.44 s with Mus musculus [4]; -34.62% in the series on Rattus norvegicus [5]; -37.21% with Rattus norvegicus [6]; 103.04% with Rattus norvegicus [7]. Besides, the Activity in the series with Mus musculus [8] came to 5.74 s; with Mus musculus [9] it was 6.14 s; in the series with Rattus norvegicus [10], 84.19%; in the series with Rattus norvegicus [11], 36.56%; in the series on Rattus norvegicus [12], 88.21%. For the same molecule, the inhibition in the series with Fusarium equiseti turned out to be 28%.
As to `CCOC(=O)c1sc(N)c(C(=O)NNC=O)c1C`, the results for the zone of inhibition in the series on Salmonella typhi, with Bacillus cereus and in the series on Shigella dysenteriae were 34 µg/mL, 33 mm and 30 µg/mL, respectively. The Activity is recorded as -29.58% in the series with Rattus norvegicus [1]; 96% in the series with Rattus norvegicus [3]; 6.08 s in the series with Mus musculus [4]; -31.32% in the series with Rattus norvegicus [5]; -38.2% in the series with Rattus norvegicus [6]; 144.25% in the series with Rattus norvegicus [7]. Also, the Activity with Mus musculus [8] is 6.9 s; in the series on Mus musculus [9], 4.84 s; with Rattus norvegicus [10] it was 76.17%; with Rattus norvegicus [11], -51.18%; in the series with Rattus norvegicus [12], 88.75%. In the series with Fusarium equiseti, this molecule showed an inhibition of 65.6%.
For the molecule `CCOC(=O)c1sc(N)c(C(=O)N/N=C/c2ccc(OC)cc2)c1C`, the zone of inhibition was 12 µg/mL with Salmonella typhi and 10 mm in the series on Bacillus cereus. For the same molecule, the Activity in the series with Rattus norvegicus [1] is -3.91%; in the series on Rattus norvegicus [3] it was 3.82%; in the series on Mus musculus [4], 6.42 s; in the series on Rattus norvegicus [5] it was -13.29%; with Rattus norvegicus [6], -1.52%; with Rattus norvegicus [7], 40.59%. In addition, the Activity with Mus musculus [8] was 7.72 s; in the series on Mus musculus [9] it was 9.06 s; with Rattus norvegicus [10], 32.32%; in the series with Rattus norvegicus [11] it was -14.4%; in the series on Rattus norvegicus [12] it was 11.73%. Further, the inhibition with Fusarium equiseti was 28%.
As for `CC(=O)Oc1ccccc1C(=O)O` [ASPIRIN], the results for the Activity in the series with Mus musculus [4], with Mus musculus [8] and with Mus musculus [9] were 6.66 s, 6.56 s and 7.78 s, respectively.
With `CCOC(=O)c1sc2[nH]c(=S)n(N)c(=O)c2c1C`, the zone of inhibition was found to be 17 µg/mL with Salmonella typhi, 19 mm in the series with Bacillus cereus and 18 µg/mL in the series on Shigella dysenteriae. Further, the Activity was -10.58% with Rattus norvegicus [1]; 36.54% in the series with Rattus norvegicus [3]; 6.6 s in the series on Mus musculus [4]; -24.67% in the series with Rattus norvegicus [5]; -14.54% in the series with Rattus norvegicus [6]; 85.09% in the series with Rattus norvegicus [7]. Moreover, the Activity is listed as 7.24 s with Mus musculus [8]; 7.16 s with Mus musculus [9]; 59.99% in the series on Rattus norvegicus [10]; -30.19% in the series on Rattus norvegicus [11]; 31.74% in the series with Rattus norvegicus [12]. In the series with Fusarium equiseti, this molecule had an inhibition of 47.6%.
`CCOC(=O)c1sc(N)c(C(=O)NNc2nc(C)cs2)c1C`: the zone of inhibition came to 29 µg/mL in the series on Salmonella typhi, 31 mm with Bacillus cereus and 28 µg/mL in the series with Shigella dysenteriae. In addition, the Activity is listed as -25.33% with Rattus norvegicus [1]; 93.42% in the series with Rattus norvegicus [3]; 6.68 s with Mus musculus [4]; -26.53% with Rattus norvegicus [5]; -37.17% with Rattus norvegicus [6]; 127.23% with Rattus norvegicus [7]. For the same molecule, the Activity is recorded as 6.46 s in the series with Mus musculus [8]; 4.7 s in the series with Mus musculus [9]; 64.52% with Rattus norvegicus [10]; -45.14% in the series on Rattus norvegicus [11]; 75.99% in the series on Rattus norvegicus [12]. In the series with Fusarium equiseti, this molecule registered an inhibition of 43.8%.
Regarding `CC1(C)S[C@@H]2[C@H](NC(=O)[C@H](N)c3ccccc3)C(=O)N2[C@H]1C(=O)O` [AMPICILLIN], the figures for the zone of inhibition with Salmonella typhi, in the series on Bacillus cereus and in the series on Shigella dysenteriae were 24 µg/mL, 21 mm and 30 µg/mL, respectively.
Take `CCOC(=O)c1sc(NC(C)=O)c(C(=O)OCC)c1C`: the zone of inhibition with Salmonella typhi turned out to be 11 µg/mL; in the series with Bacillus cereus, 11 mm; in the series with Shigella dysenteriae, 14 µg/mL. Besides, the Activity is -4% in the series on Rattus norvegicus [1]; 30.44% in the series on Rattus norvegicus [3]; 7.34 s with Mus musculus [4]; -5.2% in the series with Rattus norvegicus [5]; -12.11% in the series with Rattus norvegicus [6]; 42.36% in the series with Rattus norvegicus [7]. The Activity is 5.96 s in the series on Mus musculus [8]; 6.08 s in the series with Mus musculus [9]; 12.65% with Rattus norvegicus [10]; -15.03% in the series on Rattus norvegicus [11]; 0.12% with Rattus norvegicus [12]. The molecule further registered an inhibition with Fusarium equiseti of 36.3%.
Take `CCOC(=O)c1sc(N)c(C(=O)N2NC(=O)CC2=O)c1C`: the zone of inhibition in the series on Salmonella typhi turned out to be 15 µg/mL; in the series on Bacillus cereus, 9 mm; with Shigella dysenteriae, 12 µg/mL. Also, the Activity in the series on Rattus norvegicus [1] is -20.9%; in the series on Rattus norvegicus [2] it was “Non-toxic”; with Rattus norvegicus [3], 78.01%; in the series on Mus musculus [4], 10.22 s; in the series on Rattus norvegicus [5], -26.84%; in the series with Rattus norvegicus [6], -31.04%. Also, the Activity in the series on Rattus norvegicus [7] is listed as 74.8%; in the series with Mus musculus [8] it was 12.42 s; with Mus musculus [9], 10.68 s; with Rattus norvegicus [10], 65.27%; with Rattus norvegicus [11], -26.54%; in the series on Rattus norvegicus [12], 65.5%. This molecule displayed an inhibition with Fusarium equiseti of 40%.
Turning to `CCOC(=O)c1sc2nc(C)n(N)c(=O)c2c1C`, the zone of inhibition is 15 µg/mL in the series with Salmonella typhi, 15 mm in the series on Bacillus cereus and 7 µg/mL with Shigella dysenteriae. For the same molecule, the Activity in the series with Rattus norvegicus [1] is -14.65%; with Rattus norvegicus [3], 45.06%; in the series with Mus musculus [4] it was 6.46 s; in the series on Rattus norvegicus [5], -15.24%; in the series with Rattus norvegicus [6], -17.93%; with Rattus norvegicus [7], 84.05%. For the same molecule, the Activity with Mus musculus [8] is recorded as 5.04 s; with Mus musculus [9], 6.7 s; with Rattus norvegicus [10], 37.06%; in the series on Rattus norvegicus [11], -29.82%; in the series on Rattus norvegicus [12], 43.95%. Further, in the series on Fusarium equiseti, the inhibition was 37.5%.
